IC50 data for five compounds are collected here from ChEMBL document CHEMBL1151991, “Cytotoxic guanidine alkaloids from Pterogyne nitens” (J Nat Prod, 2009).

Values after ≈ are worked out from the molar mass of the structure shown. Bounds are passed on as bounds.

For orientation: IC50 means the concentration that inhibits the measured activity by half. Lower therefore signals inhibition by little substance.

Type in all cases: functional, cell-based
One test relates to HL-60. Nature of the test: Cytotoxicity against human HL60 cells after 3 days by MTT assay. The conditions noted are these: HL-60, 72 h. The method in brief:
(§1)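 Cells kept in RPMI-1640 with 10% fetal calf serum, 2 mM glutamine, streptomycin and penicillin at 37 °C, 5% CO2. Seeded at 10^5 cells/well (adherent) or 0.3 × 10^6 cells/well (suspension). […] Medium then replaced by 0.5 mg/mL MTT for 3 h, formazan dissolved in DMSO, absorbance read. IC50 by modified NCI protocol.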
On the technique in general: Tetrazolium assays rely on reduction of a dye to a coloured formazan, in cell work by metabolically active cells.

The next test has as its system HCT-8. As to the kind of experiment: Cytotoxicity against human HCT8 cells after 3 days by MTT assay. To be noted: HCT-8, 72 h. The method in brief: as §1
The subject of the next test is MDA-MB-435. As to the kind of experiment: Cytotoxicity against human MDA-MB-435 cells after 3 days by MTT assay. The conditions noted are these: MDA-MB-435, 72 h. In short, it runs like this:
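Seeded at 10^5 cells/well (adherent) or 0.3 × 10^6 cells/well (suspension). Medium then replaced by 0.5 mg/mL MTT for 3 h, formazan dissolved in DMSO, absorbance read. IC50 by modified NCI protocol.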

Another test deals with SF-295. Nature of the test: Cytotoxicity against human SF295 cells after 3 days by MTT assay. The conditions noted are these: SF-295, 72 h. In short, it runs like this: as §1

On to `CC(C)=CCN=C(N)N` [GALEGINE], for which the IC50 with HL-60, in the test with HCT-8, with MDA-MB-435 and in the test with SF-295 was more than 5 µg/mL in each case.

For the compound `CC(C)=CCC/C(C)=C/CN=C(N)N` [NITENSIDINE D], the IC50 in the test with HL-60, in the test on HCT-8, with MDA-MB-435 and in the test with SF-295 was more than 5 µg/mL in each case.

`CC(C)=C/C=C/C1(C)CCN=C(N)N1` (stereo not given) [NITENSIDINE E]: the IC50 in the test with HL-60 is 3.6 µg/mL (≈ 18.6 µM); in the test with HCT-8, more than 5 µg/mL; in the test with MDA-MB-435, more than 5 µg/mL; with SF-295, 4.9 µg/mL (≈ 25.3 µM).

`CC(C)=CCNC(=N)NCC=C(C)C` [PTEROGYNIDINE]: the IC50 with HL-60, with HCT-8, in the test on MDA-MB-435 and with SF-295 was more than 5 µg/mL in each case.

For `CC(C)=CCN(CC=C(C)C)C(=N)N` [PTEROGYNINE], the half-maximal inhibitory concentration (IC50) with HL-60, in the test with HCT-8, in the test on MDA-MB-435 and with SF-295 was more than 5 µg/mL in each case.
